Laboratory results taken from ChEMBL document CHEMBL1781963, “Discovery of novel hepatoselective HMG-CoA reductase inhibitors for treating hypercholesterolemia: a bench-to-bedside case study on tissue selective drug distribution” (Bioorg Med Chem Lett, 2011).

Legend:
[1] = Cmax in human plasma at 1 mg administered as single dose; format: ADME, organism-based; set-up: dose 1 mg
Summary of the method: (§1)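 Phase 1 single ascending oral dose in healthy volunteers, about 5–6 subjects per dose. Total plasma drug Cmax and AUC(0-∞) were measured. Free-drug exposures were derived using plasma protein binding.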

[2] = AUC (0 to infinity) in human plasma at 1 mg administered as single dose; format: ADME, cell-free; set-up: dose 1 mg, time infinity; summary of the method: as §1
Plasma [3] = test: fCmax in human plasma at 1 mg administered as single dose; format: ADME, cell-free
Summary of the method: (§2)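 Phase 1 single ascending oral dose in healthy volunteers, with N per dose group. Total plasma Cmax and AUC(0-∞) were measured. Free-drug exposures were derived from these using plasma protein binding (human plasma fu measured at 0.5 μg/mL).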

Homo sapiens [4] = test: Inhibition of HMG-CoA reductase in human assessed as decrease in AUC (0 to 24 hrs) of mevalonate level in plasma at 80 mg administered as single dose relative to control; format: functional
Plasma [5] = test: fAUC (0 to infinity) in human plasma at 1 mg administered as single dose; format: ADME, cell-free
[6] = Terminal half life in human plasma at 80 mg administered as single dose; format: ADME, cell-free; conditions: read-out: beta t1/2 (converted)
Homo sapiens [7] = test: Inhibition of HMG-CoA reductase in human assessed as decrease in AUC (0 to 72 hrs) of mevalonate level in plasma at 120 mg administered as single dose relative to control; format: functional
Plasma [8] = test: fAUC (0 to infinity) in human plasma at 120 mg administered as single dose; format: ADME, cell-free; summary of the method: as §2
Homo sapiens [9] = test: Inhibition of HMG-CoA reductase in human assessed as decrease in AUC (0 to 24 hrs) of mevalonate level in plasma at 120 mg administered as single dose relative to control; format: functional
[10] = Terminal half life in human plasma at 240 mg administered as single dose; format: ADME, cell-free; conditions: read-out: beta t1/2 (converted)
Plasma [11] = test: fCmax in human plasma at 320 mg administered as single dose; format: ADME, cell-free; summary of the method: as §2
Homo sapiens [12] = test: Inhibition of HMG-CoA reductase in human assessed as decrease in AUC (0 to 72 hrs) of mevalonate level in plasma at 320 mg administered as single dose relative to control; format: functional
Syrian golden hamster = test: Inhibition of cholesterol synthesis in golden syrian hamster assessed as reduction of [14C]-cholesterol level at 10 mg/kg, po followed by 3 hrs after treated with 80 uCi, ip of [14C]-sodium acetate measured after 5 hrs by liquid scintillation counting relative to control; format: functional; conditions: Mesocricetus auratus
Summary of the method: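 Separate hamster groups dosed po at 10 mg/kg at t = 0 h. 14C sodium acetate ip at t = 3 h, blood 14C cholesterol at t = 5 h. Percent change vs untreated controls, n = 8/group.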

[13] = Terminal half life in human plasma at 120 mg administered as single dose; format: ADME, cell-free; conditions: read-out: beta t1/2 (converted)

Which Cmax [1] does the source give for `Cc1ccc(CNC(=O)c2nn(-c3ccc(F)cc3)c(CC[C@@H](O)C[C@@H](O)CC(=O)O)c2C(C)C)cc1` here?
The Cmax was 33.5 ng/mL.

What about the AUC(0-inf) [2] of the same compound?
The AUC(0-inf) was 78.5 ng·h/mL.

And the fCmax (Plasma [3])?
The fCmax was 1.71 ng/mL.

What about the “inhibition (INH)” value (Homo sapiens [4]) of the same compound?
The value was -65%.

What about the fAUC (Plasma [5]) of the same compound?
The fAUC was 4 ng·h/mL.

And the half-life [6]?
The half-life was 6.28 h.

For `O=C([O-])C[C@H](O)C[C@H](O)CCn1c(-c2ccc(F)cc2)nc(C(=O)NCc2cccc(F)c2)c1C1CC1.[Na+]`, which “inhibition (INH)” value (Homo sapiens [7]) is on record?
Its value is -17%.

And the fAUC (Plasma [8])?
The fAUC was 3.63 ng·h/mL.

And the “inhibition (INH)” value (Homo sapiens [9])?
Its value is -46%.

And the half-life [10]?
The half-life was 4.06 h.

And the fCmax (Plasma [11])?
The fCmax was 12.8 ng/mL.

And the “inhibition (INH)” value (Homo sapiens [12])?
The value was -28%.

And the inhibition in vivo at 10 mg/kg (Syrian golden hamster)?
Its inhibition in vivo at 10 mg/kg is -43%.

And the half-life [13]?
The half-life was 3.07 h.
